Where two headings read alike, the source gives them in different places.
How the values were obtained:
[1] = tested on: C57BL/6J mice; β2 and α6 WT and KO mice; test: Conditioned place preference; format: in vivo
Method in brief: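 Three-chamber place conditioning in β2 and α6 WT and KO mice (C57BL/6J background, 8–10/group). Day 1: 5 min confinement to the middle chamber, then 15 min free access. Test compound (0.05 mg/kg s.c.) or vehicle given over three conditioning days, sessions 4 h apart, paired chamber randomized. Day 5: drug-free 15 min test. Score = drug-paired-side time on test day minus baseline.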

[2] = molecular target: high sensitivity α4(2)β2(3) nAChR (Homo sapiens, UniProt P17787+P43681); test: Two-electrode voltage clamp in Xenopus oocytes, HS α4β2; format: cell-based
Method in brief: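 Human HS α4β2 nAChR from in vitro–transcribed cRNA in Xenopus oocytes. Two-electrode clamp at −60 mV, 24°C, in Ringer's (pH 7.2, 1 μM atropine) perfused at 2 ml/min. Test compound over a concentration range as 12 s applications with 181 s washout. Peak current and net charge taken relative to same-cell 10 μM ACh controls, then scaled to ACh maximum from separate experiments; ≥4 oocytes.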

[3] = tested on: C57BL/6J mice; β2 WT and KO mice; test: Body temperature; format: in vivo; settings: 0.5 mg/kg s.c.
Method in brief: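 Mixed-sex β2 WT and KO mice on a C57BL/6J background, 8/group, given saline or test compound 0.5 mg/kg s.c. Rectal temperature read by thermistor probe inserted 24 mm, just before and at set times after injection. Change from pre-treatment reading computed per mouse; room temperature 21–24°C.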

[4] = α4(2)β2(3), normalized to the maximum ACh responses

Sequence of high sensitivity α4(2)β2(3) nAChR (P17787 26-502): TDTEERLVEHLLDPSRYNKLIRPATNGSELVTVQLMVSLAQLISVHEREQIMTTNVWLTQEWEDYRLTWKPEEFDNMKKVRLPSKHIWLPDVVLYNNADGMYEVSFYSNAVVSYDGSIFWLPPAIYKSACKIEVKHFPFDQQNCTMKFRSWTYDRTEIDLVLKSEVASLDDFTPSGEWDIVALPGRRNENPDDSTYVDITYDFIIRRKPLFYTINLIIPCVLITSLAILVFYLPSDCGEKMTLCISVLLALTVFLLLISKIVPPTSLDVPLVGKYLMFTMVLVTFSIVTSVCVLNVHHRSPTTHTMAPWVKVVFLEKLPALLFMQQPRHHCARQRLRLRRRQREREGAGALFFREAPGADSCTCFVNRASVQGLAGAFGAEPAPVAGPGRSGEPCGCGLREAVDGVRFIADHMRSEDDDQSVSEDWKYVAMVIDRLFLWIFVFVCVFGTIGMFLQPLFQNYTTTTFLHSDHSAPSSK
Sequence of high sensitivity α4(2)β2(3) nAChR (P43681 29-627 limits assumed): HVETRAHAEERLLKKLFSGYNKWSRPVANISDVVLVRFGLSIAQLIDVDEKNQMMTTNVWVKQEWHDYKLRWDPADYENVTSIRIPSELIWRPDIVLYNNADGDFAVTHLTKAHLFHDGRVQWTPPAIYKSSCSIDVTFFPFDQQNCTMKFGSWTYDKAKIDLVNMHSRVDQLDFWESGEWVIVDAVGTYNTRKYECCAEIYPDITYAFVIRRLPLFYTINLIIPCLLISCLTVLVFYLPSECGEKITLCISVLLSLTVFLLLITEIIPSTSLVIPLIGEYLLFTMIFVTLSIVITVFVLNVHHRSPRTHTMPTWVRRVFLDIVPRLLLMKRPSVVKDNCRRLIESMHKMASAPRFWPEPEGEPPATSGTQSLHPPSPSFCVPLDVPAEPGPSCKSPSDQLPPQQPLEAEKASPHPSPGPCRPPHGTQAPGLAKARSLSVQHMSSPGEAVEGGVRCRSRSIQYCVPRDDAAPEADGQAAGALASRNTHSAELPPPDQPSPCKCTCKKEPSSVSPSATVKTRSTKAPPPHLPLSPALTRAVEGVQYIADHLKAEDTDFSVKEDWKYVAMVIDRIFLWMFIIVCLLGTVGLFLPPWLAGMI
Sequence of high sensitivity α4(2)β2(3) nAChR (P17787 26-502): as the sequence (P17787 26-502) above

With Ic1cncc(OC[C@@H]2CCN2)c1 [5IA, 5-Iodo-A-85380] as the compound, how does the “Conditioned place preference, dose-response (in words)” value ([1]; C57BL/6J mice, 0.01, 0.05, 0.1, 0.5 or 1 mg/kg s.c.) read?
The value was “significant 5IA induced-CPP at 0.05 and 0.1 mg/kg, but not at 0.01, 0.5, and 1 mg/kg”.

What about the “Conditioned place preference, α6 WT vs KO (in words)” value ([1]; α6 WT and KO mice, 0.05 mg/kg s.c.) of the same compound?
Its value is “no significant difference in 5IA-induced CPP between α6 WT and KO mice”.

What about the “Conditioned place preference (in words)” value ([1]; β2 KO mice, 0.05 mg/kg s.c.) of the same compound?
The value was “significantly abolished in β2 KO mice”.

What about the “Conditioned place preference (in words)” value ([1]; β2 WT mice, 0.05 mg/kg s.c.) of the same compound?
The value was “significant CPP in comparison to their vehicle counterparts”.

What about the “Effect on current duration (in words)” value ([2]; HS α4β2 receptors) of the same compound?
Its value is “prolonged the currents”.

And the “Efficacy (in words)” value ([2]; high sensitivity α4(2)β2(3))?
The value was “full agonist”.

What about the EC50 ([2]; read-out: Net Charge EC50, α4(2)β2(3)) of the same compound?
The EC50 was 0.062 ± 0.011 µM.

And the EC50 ([2]; read-out: Peak Currents EC50, α4(2)β2(3))?
Its EC50 is 0.042 ± 0.002 µM.

What about the “Net Charge Imax” value [2, 4] of the same compound?
Its value is 3.0 ± 0.18.

What about the “Peak Currents Imax” value [2, 4] of the same compound?
The value was 1.3 ± 0.02.

And the “Body temperature, time course (in words)” value ([3]; C57BL/6J mice, vs vehicle)?
The value was “significant reductions in body temperature in comparison to their vehicle controls at 15-, 30- and 60-min”.

What about the “Hypothermic effect in β2 KO vs WT mice (in words)” value ([3]; β2 WT and KO mice) of the same compound?
The value was “significantly abolished in β2 KO mice”.
